# Experimental data from the RNAGym collection of RNA variant scans (doi:10.1126/science.aae0568).
# Variants at the floor of the assay were thinned out.
# B1: tRNA (parent)
# chain: GUUCCGUUGGCGUAAUGGUAACGCGUCUCCCUCCUAAGGAGAAGACUGCGGGUUCGAGUCCCGUACGGAACG
# Variants of: B1
# Assay: yeast fitness relative to wild type (ratio to wild type); higher = fitter; tRNA-Arg(CCU), competitive growth, 37 C, YPD
# Summary of the method: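 Amplicons of the tRNA-Arg(CCU) gene were sequenced, 100-nucleotide paired-end, from the start population and from each end population of a pooled yeast competition. The competition, in six parallel replicates, lasted 24 hours in YPD at 37°C. Fitness relative to wild type was calculated from changes in genotype frequencies. Genotypes had to have ≥ 100 starting reads, and estimates < 0.5 were set to 0.5.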
row,Variant,yeast fitness
1,GUUCCGUUGGCGUAAUGGUAACGCGUCUCCCUCCUUAGGAGAAGACUGCGGGUUCGAGUCCCGUACGGCACG,0.629
2,GUUCCGUUGGCGUAAUGGUAACGCGUCUCCCUCCUUAGGAGAAGACUGCGGGUUCGAGUCCCGUACGGGACG,0.617
3,GUUCCGUUGGCGUAAUGGUAACGCGUCUCCCUCCUGAGGAGAAGACUGCCGGUUCGAGUCCCGCACGGAACG,1.18
4,GUUCCGUUGGCGUAAUGGUAACGCGUCUCCCUCCUGAGGAGAAGACUGCCGGUUCGAGUCCCGUACGGAACG,0.723
5,GUUCCGUUGGCGUAAUGGUAACGCGUCUCCCUCCUGAGGAGAAGACUGCGGGUGCGAGUCCCGUACGGAACG,0.66
6,GUUCCGUUGGCGUAAUGGUAACGCGUCUCCCUCCUGAGGAGAAGACUGCGGGUCCGAGUCCCGUACGGAACG,0.906
7,GUUCCGUUGGCGUAAUGGUAACGCGUCUCCCUCCUUAGGAGAAGCCUGUGGGUUCGAGUCCCGUACGGAACG,≤ 0.5
8,GUUCCGUUGGCGUAAUGGUAACGCGUCUCCCUCCUGAGGAGAAGACUGCGGGUUCCAGUCCCGUACGGAACG,0.686
9,GUUCCGUUGGCGUAAUGGUAACGCGUCUCCCUCCUGAGGAGAAGACUGCGGGUUCAAGUCCCGUACGGAACG,1.01
10,GUUCCGUUGGCGUAAUGGUAACGCGUCUCCCUCCUGAGGAGAAGACUGCGGAUUCGAGUCCGGUACGGAACG,≤ 0.5
11,GUUCCGUUGGCGUAAUGGUAACGCGUCUCCCUCCUUAGGAGAAGAUUGCGAGUUCGAGUCCCGCACGGAACG,0.597
12,GUUCCGUUGGCGUAAUGGUAACGCGUCUCCCUCCUGAGGAGAAGACUGCGGGUUCGAGCCCCGUACGGAACG,1.18
13,GUUCCGUUGGCGUAAUGGUAACGCGUCUCCCUCCUGAGGAGAAGACUGCGGGUUCGACUCCCGUACGGAACG,0.943
14,GUUCCGUUGGCGUAAUGGUAACGCGUCUCCCUCCUGAGGAGAAGACUGCGGGUUCGAAUCCCGUACGGAACG,0.898
15,GUUCCGUUGGCGUAAUGGUAACGCGUCUCCCUCCUGAGGAGAAGACUGCGGGUUCGAGUCCCGUACGAAACG,0.905
16,GUUCCGUUGGCGUAAUGGUAACGCGUCUCCCUCCUUUGGAGAAGACUGCGGGUUAGAGUCCCCUACGGAACG,≤ 0.5
17,GUUCCGUUGGCGUAAUGGUAACGCGUCUCCCUCCUUAGGAGAAGACUGAGGAUUCGAGUCCCGUACGGAACG,≤ 0.5
18,GUUCCGUUGGCGUAAUGGUAACGCGUCUCCCUCCUUAGGAGAAGAGUGCGGGUUCGAGUCCCGUACGGAACG,0.655
19,GUUCCGUUGGCGUAAUGGUAACGCGUCUCCCUCCUUAGGAGAAGCCUGCGGGUUCGAGUCCCGUACGGAACG,0.6

row,Variant,yeast fitness
1,GUUCCGUUGGCGUAAUGGUAACGCGUCUCCCUCCUUAGGAGAAGUCUGCGGGUUCGAGUCCCGUACGGAACG,0.728
2,GUUCCGUUGGCGUAAUGGUAACGCGUCUCCCUCCUUAGGAGCAGACUGCGGGUUCGAGUCCCGUACGGAACG,0.595
3,GUUCCGUUGGCGUAAUGGUAACGCGUCUCCCUCCUUAGGAGAAGUCUGCGGCUUCGAGUCCCGUACGGAACG,≤ 0.5
4,GUUCCGUUGGCGUAAUGGUAACGCGUCUCCCUCCUUAGGAGAAGAGUGCGGGUCCGAGUCCAGUACGGCACG,≤ 0.5
5,GUUCCGUUGGCGUAAUGGUAACGCGUCUCCCUCCUUAGGAGAAGGCUGAGGGUUCGAGUCCCGUAUGGAGCG,≤ 0.5
6,GUUCCGUUGGCGUAAUGGUAACGCGUCUCCCUCCUUAGGAGAAGAGUGCGGGUUCGAGUCCAGUACGGCACG,0.562
7,GUUCCGUUGGCGUAAUGGUAACGCGUCUCCCUCCUGAGGAGAAGACUGCGGGUUCGAGUCCCGAACCGAACG,≤ 0.5
8,GUUCCGUUGGCGUAAUGGUAACGCGUCUCCCUCCUUAGGAGAAGCCUGGGGGUUCGAGUCCCGUACAGAACG,0.548
9,GUUCCGUUGGCGUAAUGGUAACGCGUCUCCCUCCUUAGGAGAAGAAUGCGGGUUCGAGUCCCGUAAGGAACG,≤ 0.5
10,GUUCCGUUGGCGUAAUGGUAACGCGUCUCCCUCCUUAGGCGAAGACUGCGGGUUCGAGUCCUGUCCGGAACG,≤ 0.5
11,GUUCCGUUGGCGUAAUGGUAACGCGUCUCCCUCCUUAGGAGAAGACUGUGGGUUCGAGUCCCGUACGGAACG,0.585
12,GUUCCGUUGGCGUAAUGGUAACGCGUCUCCCUCCUUAGGAGAAGACUGGGGGUUCGAGUCCCGUACGGAACG,0.607
13,GUUCCGUUGGCGUAAUGGUAACGCGUCUCCCUCCUUAGGAGAAGACUGCGGGUUGGAGUCCCGUACGGAACG,≤ 0.5
14,GUUCCGUUGGCGUAAUGGUAACGCGUCUCCCUCCUGAGGAGAAGACUGCGGGUUCGAGUCCCGAACGGAACG,0.796
15,GUUCCGUUGGCGUAAUGGUAACGCGUCUCCCUCCUUAGGAGAGGAAUCCGGGUUCGAGUCCCGUACGGACCG,≤ 0.5
16,GUUCCGUUGGCGUAAUGGUAACGCGUCUCCCUCCUUAGGAGAAGACUGCGGGUUUGAGUCCCGUCCGGAACG,≤ 0.5
17,GUUCCGUUGGCGUAAUGGUAACGCGUCUCCCUCCUUAGGAGAAGUUUGCGGGCUCGAGUCCCGUACGGAACG,≤ 0.5
18,GUUCCGUUGGCGUAAUGGUAACGCGUCUCCCUCCUUAGGUGAAGACUGCGGGUUCGGGUCCCGUACGGAACG,≤ 0.5
